# Bioassay records as filed in PubChem BioAssay.
# Compounds with a hit are over-represented: about 3.2% of the library has one in this group of screens.
# 14-3-3 Bad PPI: inhibitors of 14-3-3 zeta/Bad binding, primary screen, biochemical, TR-FRET, bovine 14-3-3 zeta; 14-3-3 protein zeta/delta (Bos taurus), P63103; TR-FRET 14-3-3zeta/Dy647-pBad peptide displacement, 1 h; inhibition, % at 21.7 µM; 220,000 compounds, 0.71% hits;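 active = inhibition above about 70%, limit read from the data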;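 note: 0% = full 14-3-3 plus peptide FRET controls and 100% = background without 14-3-3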
# Mcl1-Bid inh: Mcl-1/Bid binding inhibitors, primary screen, biochemical, TR-FRET, 1536-well; TR-FRET Mcl-1/Bid-Dy647 peptide binding; 220,000 compounds, 0.97% hits; inhibition, % at 21.7 µM; Induced myeloid leukemia cell differentiation protein Mcl-1 (Homo sapiens), Q07820; AID 1021, 2008;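 active = compounds that cut the binding signal by more than half at the single screening dose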;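 note: His-tagged Mcl-1 with europium anti-His antibody binding Bid BH3 peptide; 0% = Mcl-1 plus peptide wells and 100% = peptide-only wells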
# Mcl-1 Bim block: inhibitors of Bim peptide binding to Mcl-1, primary screen, biochemical, bead-based flow cytometry, multiplex | inhibition, % at 10 µM | 190,000 compounds, 0.1% hits | Induced myeloid leukemia cell differentiation protein Mcl-1 (Homo sapiens), Q07820 | AID 1009, 2008 | Bim peptide-Mcl-1 binding; in the data active = inhibition above about 40%;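 note: 0% = no compound tracer wells and 100% = peptide blocker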
# Biofilm kill mix: clotrimazole potentiators killing C. albicans biofilm, primary screen, 4-compound mixtures | C. albicans biofilm persisters + clotrimazole, fluorescence viability; primary screen in compound mixtures of four per well | inhibition, % at 7.6 µM | AID 1242, 2008 | 120,000 compounds, 0.02% hits;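 active = inhibition above 30.3% in the primary screen of four-compound pools, then above 30% when the compound was retested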;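 note: compounds exposed to preformed 24 h biofilms for 48 h; 0% = untreated biofilm control and 100% = clotrimazole plus chlorhexidine kill blank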
#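 Probe or stimulus – Clotrimazole 50 µg/mL co-treatment · System – C. albicans biofilms · Schedule – 24 h biofilm formation, then 48 h compound exposure, 37 °C · Evaluation – percent inhibition of biofilm viability · Technique – 2-h Alamar Blue fluorescence, 535/590 nm excitation/emission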
# Hck-Nef inh: inhibitors of Nef-activated human Hck kinase, primary screen, biochemical, Z-Lyte FRET, 384-well, Hck-YEEI; AID 463187, 2010; inhibition, % at 20 µM; Recombinant Hck-YEEI plus Nef, Z-Lyte FRET kinase assay; 220,000 compounds, 0.68% hits; Tyrosine-protein kinase HCK (Homo sapiens), P08631;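 active = Hck-Nef kinase inhibition above about 50%, limit read from the data; inactive = inhibition below that limit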;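 note: 0% = DMSO with Hck plus Nef and 100% = Hck alone without Nef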
# Target sequence (P08631 whole entry, looked up): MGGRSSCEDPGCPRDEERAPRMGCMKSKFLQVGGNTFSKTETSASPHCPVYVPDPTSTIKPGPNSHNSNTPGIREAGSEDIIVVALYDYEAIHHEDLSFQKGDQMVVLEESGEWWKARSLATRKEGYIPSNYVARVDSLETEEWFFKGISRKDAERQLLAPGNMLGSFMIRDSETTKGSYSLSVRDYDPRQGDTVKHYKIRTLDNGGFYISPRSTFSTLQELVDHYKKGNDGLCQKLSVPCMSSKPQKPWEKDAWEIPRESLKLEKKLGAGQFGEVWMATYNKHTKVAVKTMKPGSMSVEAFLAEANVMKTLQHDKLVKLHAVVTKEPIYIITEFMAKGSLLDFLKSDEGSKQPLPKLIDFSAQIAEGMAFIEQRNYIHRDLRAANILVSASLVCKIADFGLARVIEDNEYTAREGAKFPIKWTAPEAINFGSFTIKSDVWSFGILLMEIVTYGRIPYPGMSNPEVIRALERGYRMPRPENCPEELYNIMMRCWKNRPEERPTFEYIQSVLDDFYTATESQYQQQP
# Mcl1 Noxa PPI: Mcl-1/Noxa binding inhibitors, primary screen, biochemical, TR-FRET, 1536-well; Induced myeloid leukemia cell differentiation protein Mcl-1 (Homo sapiens), Q07820; TR-FRET Mcl-1/Noxa peptide binding, 2 h; inhibition, % at 21.7 µM; 220,000 compounds, 1.5% hits; AID 1022, 2008;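 active = compounds that cut the protein-peptide binding signal by more than 50% relative to plate controls in a single-dose test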;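 note: His-tagged Mcl-1 with rhodamine Noxa BH3 peptide and terbium anti-His antibody; 0% = Mcl-1 plus Noxa peptide wells and 100% = peptide-only wells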
# Hck-Nef confirm: retest of Hck:Nef kinase inhibitor hits, confirmation, biochemical, Z-Lyte FRET, 384-well, p-Tyr peptide counterscreen. shares compounds with Hck-Nef inh. calls only at 10 µM. Recombinant Hck-YEEI:Nef, Z-Lyte FRET kinase assay. 1,300 compounds, 28% hits. AID 463188, 2010;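 active = average inhibition of at least 50%, with Z-scores no higher than 3 in both the phospho-tyrosine peptide and fluorescence counterscreens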
# * marks the source's active call; other numbers are inactive results; i = inactive; / = no result given; + = active, no number; [ ] = another dose, or the depositor's remark.
SMILES,14-3-3 Bad PPI,Mcl1-Bid inh,Mcl-1 Bim block,Biofilm kill mix,Hck-Nef inh,Mcl1 Noxa PPI,others
Cc1cc(C2=NNC(=Nc3ccc(S(=O)(=O)N4CCOCC4)cc3)SC2)c(C)n1C,16,-42,/,17,63*,72*,Hck-Nef confirm=i
O=C(CN1C(=O)S/C(=C\c2ccc(Cl)cc2)C1=O)NNC(=O)c1ccccc1O,77*[fluorescence artefact?],82*,-6,18,6,65*,
Nc1cc(C(=O)O)ccc1Nc1ccc(F)c(F)c1,2,-25,-4,/,0,12,
S=C(Nc1ccccc1)c1nc2ccccc2s1,1,9,-3,13,1,22,
COc1ccc(-c2nc(N3CCOCC3)nc3n[nH]c(N)c23)cc1,1,-9,-4,/,64*,-1,Hck-Nef confirm=+
Cc1ccc(NC(=O)CN2C(=O)N/C(=C/c3cc(C)n(-c4ccc(C(=O)O)cc4)c3C)C2=O)cc1,19,-123,1,3,56*,76*,Hck-Nef confirm=i
CC(C)N=c1scc(-c2ccco2)n1/N=C/c1ccc(O)c(O)c1,-2,-8,0,/,1,35,
CC1CCN(C(c2ccc(N(C)C)cc2)c2nnnn2Cc2ccc(F)cc2)CC1 (stereo not drawn),-11,-49,-1,/,1,18,
CCCc1nc(SCC(=O)Nc2ccc(N3CCOCC3)cc2)c2ccccc2n1,1,-23,0,-9,11,10,
O=C(Cn1cnc2ccccc2c1=O)Nc1nc2ccccc2s1,-6,-11,-1,17,23,7,
O=C(O)c1ccc(N/N=C/c2ccc(OC(=O)c3cccc(Cl)c3)cc2)cc1,32,46,/,17,56*,92*,Hck-Nef confirm=+
C=CCn1c(SCC(=O)O)nnc1-c1ccc(C(C)(C)C)cc1,-4,-5,-4,/,-1,19,
Cc1cccc2cc(CN(Cc3cccs3)S(=O)(=O)c3ccc4c(c3)OCCO4)c(=O)[nH]c12,3,-3,-3,9,9,5,
O=C(O)[C@@H](c1ccccc1)N1Cc2ccccc2C1=O,92*,98*,0,/,0,16,
CC(=O)Nc1ccc(-c2csc(NC(=O)c3ccc(C)o3)n2)cc1,-18,-3,-4,/,10,/,
O=C1OC(/C=C/c2ccccc2)=NC/1=C\c1cccnc1,0,11,-3,29,82*,12,Hck-Nef confirm=+
CC1=NNC(=O)/C1=C\c1cn(-c2ccccc2)nc1-c1ccc(Cl)cc1,-15,-15,-5,/,60*,-51,Hck-Nef confirm=+
COc1ccc(NC(=O)c2nc[nH]c2C(=O)N[C@@H](C)C(=O)OC(C)(C)C)cc1,-4,-28,/,7,53*,-8,Hck-Nef confirm=i
CC1=C(C#N)c2nc(N)c(C#N)c(C)c2/C1=C\c1ccc(-c2ccccc2C(=O)O)o1,56,-6,5,11,61*,82*,Hck-Nef confirm=i
O=C(CCC1CCCN(C(=O)CCC(F)(F)F)C1)NCc1ccc(F)c(F)c1 (stereo not drawn),11,12,-1,19,17,53*,
C[C@@H]1O[C@@H](Oc2c(-c3cc(O)c(O)c(O)c3)oc3cc(O)cc(O)c3c2=O)[C@H](O)[C@H](O)[C@H]1O,-14,-20,0,6,2,54*,
Cc1ccc(Nc2ncnc3c2oc2ccccc23)cc1,72*,33,1,/,-17,39,
CCn1ncc(/C=N/NS(=O)(=O)c2ccc(Cl)cc2)c1C,-17,-64,-4,/,-1,20,
C(=N\N1CCN(Cc2cccc3ccccc23)CC1)/c1cccnc1,2,58*,0,/,-2,-9,
CC(C)NC(=O)C(=O)NCCN1CCN(C(=O)c2ccc(C(C)(C)C)cc2)CC1,-2,-27,-1,18,-7,14,
SMILES,14-3-3 Bad PPI,Mcl1-Bid inh,Mcl-1 Bim block,Biofilm kill mix,Hck-Nef inh,Mcl1 Noxa PPI,others
COc1ccc(C(=O)C[n+]2cn(C(F)F)c3ccccc32)c(F)c1,-10,-22,0,10,29,1,
CC1S/C(=N\N=C\c2cccc([N+](=O)[O-])c2)N(C(C)(C)C)C1=O (stereo not drawn),-1,-17,/,13,8,-21,
COc1ccc(N2Cc3ccccc3C2=NC(=O)c2cncc(Br)c2)cc1,-7,-39,-1,9,0,2,
COc1ccc(CCNC(=O)c2cc(-c3ccncc3)nc3c(Cl)cccc23)cc1OC,-7,-21,0,15,0,11,
FC(F)(F)c1ccc(/C=N/N2CCN(Cc3cccc4ccccc34)CC2)cc1,-18,-71,0,/,0,-5,
O=[N+]([O-])c1cc(-c2ccc(/C=N/c3nc4ccccn4c3-c3ccco3)o2)ccc1Cl,58,65*,1,/,25,65*,
COc1ccccc1C(=O)Oc1ccc2c(c1)O/C(=C\c1ccncc1)C2=O,37,8,14,7,76*,23,Hck-Nef confirm=+
Nc1nc(SCC(=O)Nc2ccccc2Sc2ccccc2)n[nH]1,-3,-8,5,/,6,10,
O=C1NC(=Nc2ccccc2)S/C1=C\c1cccs1,1,-9,/,23,31,24,
Cc1c(NS(=O)(=O)c2ccc3c(c2)c(=O)n(C)c(=O)n3C)c(=O)n(-c2ccccc2)n1C,4,-19,0,/,-21,-1,
COc1ccc(/C=N/NC(=O)c2cc(C(C)(C)C)[nH]n2)cc1COc1ccc(F)cc1F,-4,2,2,7,58*,3,Hck-Nef confirm=i
CCOC(=O)c1c(N2C(=O)C=CC2=O)sc(C)c1C,3,36,-4,/,-6,54*,
O=C(CSc1nc(-c2ccc(F)cc2)nc2c1Cc1ccccc1O2)Nc1ccc(C(=O)O)cc1,97*,49,0,17,145*,-76,Hck-Nef confirm=+
Oc1ccc(C(c2nnnn2C2CCCC2)N2CCc3ccccc3C2)cc1 (stereo not drawn),76*,-11,1,/,3,25,
Cc1ccc(/C=C2\SC(=S)N(/N=C/c3cc([N+](=O)[O-])ccc3O)C2=O)o1,-12,-21,1,11,142*,91*,Hck-Nef confirm=+
Cc1noc(NS(=O)(=O)c2ccc(NC(=O)CSc3ncccn3)cc2)c1C,1,15,0,/,12,11,
O=C(c1cnn(C(=O)COc2ccccc2F)c1)c1cc(F)ccc1O,-1,-26,/,20,75*,5,Hck-Nef confirm=+
O=c1ccc2cc3c4c(c2o1)CCCN4CCC3,8,-15,5,21,14,10,
O=[N+]([O-])c1ccc(N/N=C/c2ccc(O)c(O)c2O)c(S(=O)(=O)N2CCOCC2)c1,2,-45,12,12,117*,104*,Hck-Nef confirm=i
